This note sets out measurements from ChEMBL document CHEMBL1142632, “A new bioactive sesterterpene and antiplasmodial alkaloids from the marine sponge hyrtios cf. erecta” (J Nat Prod, 2000).

≈ marks a conversion by molar mass, not a printed value. Calls of active or inactive are those of the source. The calls are words filed in the database; no cut-off is given here.

For one data set, the system named is Microbotryum violaceum. Put plainly: Antifungal activity against Ustilago violacea at 50 ug by agar diffusion assay. The data set is classed as functional. The note with it: read-out: IZ. The procedure, abridged: (§1)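 Agar diffusion: crude extracts and pure compounds applied at 50 µg per disk; growth inhibition read as zone diameter (mm).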
(In agar diffusion tests the substance spreads into inoculated agar from a disc or well.)

Data set [1] addresses Tyrosine-protein kinase Lck (Homo sapiens) (UniProt P06239). The data set is described as follows: Inhibition of p56 LCK activity at 0.5 mM. Set-up: scale not given: the % may be the effect or the level left. An outline of the steps:
(§2)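 Nonradioactive ELISA-based tyrosine kinase assay. Samples in DMSO/H2O (1:1) were incubated with 1 U p56lck, 1 µM tyrosine kinase substrate II, 1 mM ATP and 10 mM MgCl2 at 30 °C for 60 to 80 min. Buffers: 20% dilution buffer (HEPES, pH 7.0) and 20% assay buffer (Tris, pH 7.5, with Na3VO4). Absorbance read at 415 nm as residual activity.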

The test system of data set [2] is Plasmodium falciparum. Put plainly: Antiplasmodial activity against chloroquine, pyrimethamine-resistant Plasmodium falciparum K1. The data set is classed as functional, organism-based. An outline of the steps:
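In vitro assay against P. falciparum strain K1, a Thailand isolate resistant to chloroquine and pyrimethamine. Chloroquine and artemisinin were run as positive controls.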

Data set [3] has as its system Plasmodium falciparum. Put plainly: Antiplasmodial activity against chloroquine-sensitive Plasmodium falciparum NF54. The data set is classed as functional, organism-based. An outline of the steps:
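In vitro assay against P. falciparum strain NF54, of unknown origin and susceptible to standard antimalarials. Chloroquine and artemisinin were run as positive controls.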

In a further data set the test system is Escherichia coli. Put plainly: Antibacterial activity against Escherichia coli at 50 ug by agar diffusion assay. In kind it is functional. The note with it: read-out: IZ. The procedure, abridged:
as §1

Another data set relates to Priestia megaterium. The data set is described as follows: Antibacterial activity against Bacillus megaterium at 50 ug by agar diffusion assay. In kind it is functional. The note with it: read-out: IZ. An outline of the steps:
as §1

The target of data set [4] is Tyrosine-protein kinase Lck (Homo sapiens) (UniProt P06239). The data set is described as follows: Inhibition of p56 LCK activity at 0.7 mM. Also on record: scale not given: the % may be the effect or the level left. The procedure, abridged: as §2
Data set [5] addresses Human immunodeficiency virus type 1 reverse transcriptase (Human immunodeficiency virus 1) (UniProt Q72547). The data set is described as follows: Inhibition of HIV1 reverse transcriptase assessed as enzyme residual activity at 0.12 mM. The procedure, abridged:
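Nonradioactive ELISA-based reverse transcriptase assay. Reaction mixture held 1 ng recombinant HIV-1-RT. Samples were dissolved in 10% DMSO/lysis buffer. Read-out was residual enzyme activity.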

Data set [6] relates to Trypanosoma brucei rhodesiense. Put plainly: Antitrypanosomal activity against Trypanosoma brucei subsp. rhodesiense. The data set is classed as functional, organism-based.
The test system of data set [7] is Hepatovirus A. The data set is described as follows: Antiviral activity against HAV cytHB1.1 in FRhK4 cells assessed as effect on cytopathogenic effect at 0.038 ug/mL after 21 days by immunofluorescence analysis. In kind it is functional, organism-based. An outline of the steps:
(§3)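 FRhK-4 cells in 96-well plates were used. For line 5, cells were inoculated with 2 × 10^7 TCID50/ml HAVcytHB1.1. For line 4, cells were persistently infected with HAV/7. Morphology (cytopathogenicity) was checked microscopically over 21 days, and HAV antigen was detected by immunofluorescence after 21 days.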
Background: Protection from cytopathic effect is a common read-out in antiviral testing.

Data set [8] relates to Hepatovirus A. Put plainly: Antiviral activity against HAV 7 in FRhK4 cells assessed as effect on cytopathogenic effect at 0.038 ug/mL after 21 days by immunofluorescence analysis. The data set is classed as functional, organism-based. An outline of the steps:
as §3

Data set [9] can be described thus: Cytotoxicity against rat L6 cells. In kind it is cell-based. The conditions noted are these: read-out: MIC.
The target of data set [10] is Tyrosine-protein kinase Lck (Homo sapiens) (UniProt P06239). The data set is described as follows: Inhibition of p56 LCK activity at 0.6 mM. Also on record: scale not given: the % may be the effect or the level left. An outline of the steps:
as §2

Data set [11] shares this target. Put plainly: Inhibition of p56 LCK activity at 0.3 mM. Set-up: scale not given: the % may be the effect or the level left. The procedure, abridged:
as §2

Data set [12] is described as follows: Cytotoxicity against mouse peritoneal macrophages. In kind it is cell-based, Macrophage. The note with it: read-out: MIC.

Sequence of Tyrosine-protein kinase Lck (Homo sapiens) (P06239 2-509 limits assumed): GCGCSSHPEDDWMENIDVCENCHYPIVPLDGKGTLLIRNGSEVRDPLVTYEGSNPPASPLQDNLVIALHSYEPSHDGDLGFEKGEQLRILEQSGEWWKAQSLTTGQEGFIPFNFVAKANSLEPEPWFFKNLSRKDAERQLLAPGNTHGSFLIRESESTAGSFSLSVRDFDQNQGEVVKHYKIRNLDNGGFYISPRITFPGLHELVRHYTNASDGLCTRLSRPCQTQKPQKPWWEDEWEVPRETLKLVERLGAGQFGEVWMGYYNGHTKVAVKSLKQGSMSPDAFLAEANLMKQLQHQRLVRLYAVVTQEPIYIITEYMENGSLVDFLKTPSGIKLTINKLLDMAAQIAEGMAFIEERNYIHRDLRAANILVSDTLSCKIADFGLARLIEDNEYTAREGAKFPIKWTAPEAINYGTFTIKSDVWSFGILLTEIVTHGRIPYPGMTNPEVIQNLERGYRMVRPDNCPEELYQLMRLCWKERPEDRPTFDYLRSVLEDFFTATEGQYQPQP

On to `CC1=C(CC/C(C)=C/CC/C(C)=C/CCC2=CCOC2=O)C(C)(C)CCC1`, for which the zone of inhibition at 50 µg/disc with Microbotryum violaceum amounted to 2 mm.
Turning to `CC1=C(CC/C(C)=C/CC/C(C)=C/CCC2=CCOC2=O)C(C)(C)CCC1=O`, in data set [1], the Activity amounted to 45%.
Take `C[C@@H]1CC[C@H]2[C@@H](C)C(=O)O[C@@H]3O[C@@]4(C)CC[C@@H]1[C@]32OO4` [ARTEMISININ]: the IC50 (as a rule, the concentration at which inhibition is half-maximal) is 0.001 µg/mL (≈ 3.54 nM) with Plasmodium falciparum [2] and 0.002 µg/mL (≈ 7.08 nM) in the data set with Plasmodium falciparum [3].
As for `O=C1c2ccccc2-[n+]2ccc3c([nH]c4ccccc43)c21.[Cl-]` [FASCAPLYSIN CHLORIDE], the zone of inhibition at 50 µg/disc was determined as 6 mm with Escherichia coli and 10 mm in the data set on Priestia megaterium. For the same compound, the Activity in [4] and in [5] was 10% each time. Also, the IC50 came to 0.63 µM in [6], 0.05 µg/mL in the data set on Plasmodium falciparum [2] and 0.034 µg/mL in the data set on Plasmodium falciparum [3]. In addition, the outcome in the data set on Hepatovirus A [7] and in the data set on Hepatovirus A [8] was Active. The MCC in data set [9] turned out to be 2.5 µg/mL.
For `CC(=O)CC1(O)c2ccccc2-[n+]2ccc3c([nH]c4ccccc43)c21.[Cl-]` (configuration not stated) [HOMOFASCAPLYSIN A], the zone of inhibition at 50 µg/disc with Escherichia coli was determined as 9 mm; in the data set on Priestia megaterium, 11 mm. In addition, the figures for the Activity in data set [10] and in data set [11] were 8% and 44%, respectively. Besides, the values for the half-maximal inhibitory concentration (IC50) in the data set with Plasmodium falciparum [2] and in the data set on Plasmodium falciparum [3] were 0.014 µg/mL and 0.024 µg/mL, respectively. In addition, the MCC was determined as 1.1 µg/mL in data set [9] and 30 µg/mL in [12].
